Results taken from ChEMBL document CHEMBL1131381, “Design and synthesis of potent, selective inhibitors of endothelin-converting enzyme” (J Med Chem, 1998).
pIC50: −log10 of the molar value.

How the values were obtained:
[1] = Ratio of inhibitory activities against endothelin converting enzyme-1(ECE-1) and neutral endopeptidase (NEP).
[2] = target: Neprilysin (Homo sapiens, UniProt P08473); test: Inhibitory activity against neutral endopeptidase (NEP).
[3] = target: T1, Endothelin-converting enzyme 1 (Homo sapiens, UniProt P42892); test: Inhibitory activity was assessed on CHO cells expressing recombinant human Endothelin-converting enzyme 1 (ECE-1).; type: cell-based
T1 sequence (P42892 whole entry): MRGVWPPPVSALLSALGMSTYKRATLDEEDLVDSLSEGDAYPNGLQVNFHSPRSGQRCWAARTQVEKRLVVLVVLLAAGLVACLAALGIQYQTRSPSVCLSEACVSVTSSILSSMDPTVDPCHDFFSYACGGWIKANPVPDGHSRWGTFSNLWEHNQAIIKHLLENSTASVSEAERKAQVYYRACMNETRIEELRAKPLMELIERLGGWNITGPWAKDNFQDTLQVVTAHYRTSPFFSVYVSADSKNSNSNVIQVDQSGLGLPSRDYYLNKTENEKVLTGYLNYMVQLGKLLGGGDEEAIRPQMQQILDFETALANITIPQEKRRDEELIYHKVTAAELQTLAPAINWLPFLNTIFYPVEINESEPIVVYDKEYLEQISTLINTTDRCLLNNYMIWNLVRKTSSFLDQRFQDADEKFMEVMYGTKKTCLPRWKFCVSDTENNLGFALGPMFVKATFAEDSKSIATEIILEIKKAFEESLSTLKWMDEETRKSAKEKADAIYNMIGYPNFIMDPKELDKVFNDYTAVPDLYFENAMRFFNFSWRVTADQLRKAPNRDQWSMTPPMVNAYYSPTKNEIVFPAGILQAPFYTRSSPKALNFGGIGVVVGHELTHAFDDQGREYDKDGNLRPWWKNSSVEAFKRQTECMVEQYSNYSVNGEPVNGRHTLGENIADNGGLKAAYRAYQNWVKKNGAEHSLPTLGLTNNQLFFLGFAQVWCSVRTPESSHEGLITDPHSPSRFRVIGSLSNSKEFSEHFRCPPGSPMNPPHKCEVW
Method in brief: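 Membrane preparation (10 µg protein) from CHO cells expressing human ECE-1 was preincubated with compound for 20 min at room temperature in 50 mM Tes pH 7.0 with 0.005% Triton X-100. Human big ET-1 was added to a final 0.2 µM for 2 h at 37 °C. ET-1 formed was measured by [¹²⁵I]ET-1 radioimmunoassay.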

[4] = target: T2, Neprilysin (Rattus norvegicus) (UniProt P07861); test: Inhibitory activity (10 uM) against rat neutral endopeptidase (NEP)
T2 sequence (whole entry): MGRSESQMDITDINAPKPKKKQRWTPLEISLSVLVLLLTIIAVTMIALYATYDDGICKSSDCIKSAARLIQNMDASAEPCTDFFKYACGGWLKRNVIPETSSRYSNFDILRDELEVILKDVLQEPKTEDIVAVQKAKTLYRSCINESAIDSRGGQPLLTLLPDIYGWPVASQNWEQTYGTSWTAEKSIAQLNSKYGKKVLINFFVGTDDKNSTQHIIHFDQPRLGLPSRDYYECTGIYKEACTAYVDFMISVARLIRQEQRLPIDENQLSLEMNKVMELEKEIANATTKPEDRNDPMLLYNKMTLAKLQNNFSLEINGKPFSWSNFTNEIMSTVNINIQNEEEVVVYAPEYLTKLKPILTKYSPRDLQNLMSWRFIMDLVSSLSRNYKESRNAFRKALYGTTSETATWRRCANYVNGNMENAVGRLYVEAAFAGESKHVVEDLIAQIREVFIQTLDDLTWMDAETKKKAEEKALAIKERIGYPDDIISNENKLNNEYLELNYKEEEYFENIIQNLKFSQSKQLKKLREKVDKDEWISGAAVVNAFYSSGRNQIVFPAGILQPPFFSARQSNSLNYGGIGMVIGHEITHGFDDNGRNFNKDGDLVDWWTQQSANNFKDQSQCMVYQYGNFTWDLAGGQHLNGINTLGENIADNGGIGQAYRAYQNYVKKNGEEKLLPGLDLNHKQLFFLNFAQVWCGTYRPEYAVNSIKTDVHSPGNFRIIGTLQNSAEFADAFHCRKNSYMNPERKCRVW

[5] = target: T3, Endothelin-converting enzyme 1 (Homo sapiens) (UniProt P42892); test: Inhibitory activity (1 uM) was assessed on CHO cells expressing in recombinant human Endothelin-converting enzyme 1 (ECE-1)
T3 sequence (whole entry): T1 sequence (P42892 whole entry)

[6] = target: T3, Endothelin-converting enzyme 1 (Homo sapiens); test: Inhibitory activity (1 uM) was assessed on CHO cells expressing in recombinant human Endothelin-converting enzyme 1 (ECE-1); type: cell-based

Chain of Neprilysin (P08473 whole entry): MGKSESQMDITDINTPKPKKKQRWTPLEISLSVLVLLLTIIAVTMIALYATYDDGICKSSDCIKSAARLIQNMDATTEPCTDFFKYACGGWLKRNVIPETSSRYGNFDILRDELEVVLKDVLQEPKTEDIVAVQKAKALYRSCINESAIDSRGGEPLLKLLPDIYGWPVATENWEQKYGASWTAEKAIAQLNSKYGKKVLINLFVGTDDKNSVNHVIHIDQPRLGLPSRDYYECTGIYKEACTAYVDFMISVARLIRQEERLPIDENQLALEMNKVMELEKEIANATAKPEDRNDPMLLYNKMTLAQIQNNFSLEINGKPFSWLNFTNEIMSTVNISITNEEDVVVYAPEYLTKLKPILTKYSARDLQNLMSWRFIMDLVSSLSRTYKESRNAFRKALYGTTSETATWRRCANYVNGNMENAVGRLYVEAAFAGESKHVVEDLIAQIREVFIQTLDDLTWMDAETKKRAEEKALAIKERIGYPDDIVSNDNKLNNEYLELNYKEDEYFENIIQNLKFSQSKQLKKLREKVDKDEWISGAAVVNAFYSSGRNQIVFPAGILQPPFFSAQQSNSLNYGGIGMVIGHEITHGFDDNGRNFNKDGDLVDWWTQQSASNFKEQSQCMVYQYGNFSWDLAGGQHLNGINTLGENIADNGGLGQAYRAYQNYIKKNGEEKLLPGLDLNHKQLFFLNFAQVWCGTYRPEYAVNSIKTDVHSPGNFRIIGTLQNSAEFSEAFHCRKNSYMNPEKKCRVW

`O=C(O)[C@H](CC#Cc1ccccc1F)NC(=O)[C@H](CC#Cc1ccccc1F)NCP(=O)(O)O` gave a Selectivity [1] of 225, a pIC50 [2] of 5.20 and a pIC50 [3] of 7.55.

In the case of `O=C(NCCCc1ccccc1)[C@H](CC#Cc1ccc(F)cc1F)NCP(=O)(O)O`, the pIC50 [3] was 6.82.

For `O=C(NCCc1c[nH]c2ccccc12)[C@H](CC#Cc1ccc(F)cc1F)NCP(=O)(O)O`, the Selectivity [1] was 87, the pIC50 [2] was 5.01 and the pIC50 [3] was 6.95.

`O=C(NCCc1cccc2ccccc12)[C@H](CC#Cc1ccccc1F)NCP(=O)(O)O` gave a Selectivity [1] of 82, a pIC50 [2] of 4.97 and a pIC50 [3] of 6.89.

With `COc1ccc(CCNC(=O)[C@H](CC#Cc2ccc(F)cc2F)NCP(=O)(O)O)cc1OC` the inhibition [4] was 21% and the pIC50 [3] was 6.80.

For `CC(C)C[C@H](NC(=O)[C@H](CC#Cc1ccccc1Cl)NCP(=O)(O)O)C(=O)O`, the inhibition [4] was 38% and the pIC50 [3] was 5.37.

`O=C(NCCc1ccc(-c2ccccc2)cc1)[C@H](CC#Cc1ccc(F)cc1F)NCP(=O)(O)O` showed a Selectivity [1] of 89, a pIC50 [2] of 5.60 and a pIC50 [3] of 7.55.

With `O=C(O)CN1C(=O)[C@@H](NC(=O)[C@H](CC#Cc2ccc(F)cc2F)NCP(=O)(O)O)CCc2ccccc21` the Selectivity [1] was 9, the pIC50 [2] was 6.14 and the pIC50 [3] was 7.09.

Work on `O=C(NCCc1ccccc1)[C@H](CC#Cc1ccc(F)cc1F)NCP(=O)(O)O` yielded a pIC50 [3] of 6.96.

For `O=C(O)[C@H](CC#Cc1ccccc1F)NCP(=O)(O)O`, the Selectivity [1] was 46, the pIC50 [2] was 4.96 and the pIC50 [3] was 6.62.

With `COc1ccccc1C#CC[C@H](NCP(=O)(O)O)C(=O)N[C@@H](CC(C)C)C(=O)O` the inhibition [4] was 12% and the inhibition [5] was 0%.

For `O=P(O)(O)CN[C@@H](CC#Cc1ccccc1F)c1nnn[nH]1`, the Selectivity [1] was 0.1, the pIC50 [2] was 7.85 and the pIC50 [3] was 6.82.

For `O=C(NCCc1ccc(-c2ccccc2)cc1)[C@H](CCCc1ccccc1F)NCP(=O)(O)O`, the inhibition [6] was 8%.

In the case of `O=C(O)[C@H](CC#Cc1ccc(F)cc1F)NCP(=O)(O)O`, the Selectivity [1] was 153, the pIC50 [2] was 4.59 and the pIC50 [3] was 6.77.

In the case of `O=C(NCc1ccccc1)[C@H](CC#Cc1ccccc1F)NCP(=O)(O)O`, the Selectivity [1] was 220, the pIC50 [2] was 4.26 and the pIC50 [3] was 6.60.

Work on `O=C(NCCc1ccccn1)[C@H](CC#Cc1ccc(F)cc1F)NCP(=O)(O)O` yielded a Selectivity [1] of 32, a pIC50 [2] of 5.00 and a pIC50 [3] of 6.51.

In the case of `CC(C)C[C@H](NC(=O)[C@H](CC#Cc1ccccc1F)NCP(=O)(O)O)C(=O)O`, the pIC50 [3] was 6.92.

In the case of `O=C(O)[C@H](Cc1ccccc1)NC(=O)[C@H](CC#Cc1ccccc1F)NCP(=O)(O)O`, the Selectivity [1] was 21, the pIC50 [2] was 5.92 and the pIC50 [3] was 7.25.

Compound `O=C(NCCc1ccc2ccccc2c1)[C@H](CC#Cc1ccc(F)cc1F)NCP(=O)(O)O` has a Selectivity [1] of 132, a pIC50 [2] of 5.15 and a pIC50 [3] of 7.28.

Compound `CSCC[C@H](NC(=O)[C@H](CC#Cc1ccccc1F)NCP(=O)(O)O)C(=O)O` has a Selectivity [1] of 18, a pIC50 [2] of 5.39 and a pIC50 [3] of 6.64.

`CC(C)C[C@H](NC(=O)[C@H](CC#Cc1ccc(F)cc1F)NCP(=O)(O)O)C(=O)N[C@@H](C)C(=O)O` showed a Selectivity [1] of 725, a pIC50 [2] of 5.24 and a pIC50 [3] of 8.10.

In the case of `O=C(NCCc1ccc(Br)cc1)[C@H](CC#Cc1ccccc1F)NCP(=O)(O)O`, the Selectivity [1] was 364, the pIC50 [2] was 4.40 and the pIC50 [3] was 6.96.

Work on `O=C(O)[C@H](Cc1ccc2ccccc2c1)NC(=O)[C@H](CC#Cc1ccccc1F)NCP(=O)(O)O` yielded a Selectivity [1] of 52, a pIC50 [2] of 5.89 and a pIC50 [3] of 7.60.

In the case of `Cc1ccc(C#CC[C@H](NCP(=O)(O)O)c2nn[nH]n2)cc1`, the inhibition [6] was 45%.

Compound `COc1ccccc1C#CC[C@H](NCP(=O)(O)O)c1nn[nH]n1` has an inhibition [6] of 0%.

With `O=C(O)[C@H](Cc1ccc(-c2ccccc2)cc1)NC(=O)[C@H](CC#Cc1ccccc1F)NCP(=O)(O)O` the Selectivity [1] was 19, the pIC50 [2] was 6.60 and the pIC50 [3] was 7.89.

With `O=C(NCCCCc1ccccc1)[C@H](CC#Cc1ccccc1F)NCP(=O)(O)O` the inhibition [6] was 0%.

For `CC(C)C[C@H](NC(=O)[C@H](CC#Cc1cccc(F)c1)NCP(=O)(O)O)C(=O)O`, the pIC50 [3] was 6.40.

`O=C(NCCc1ccccc1)[C@H](CC#Cc1ccccc1F)NCP(=O)(O)O` showed a Selectivity [1] of 83, a pIC50 [2] of 4.72 and a pIC50 [3] of 6.64.

Work on `CC(C)C[C@H](NC(=O)[C@H](CC#Cc1ccccc1)NCP(=O)(O)O)C(=O)O` yielded a Selectivity [1] of 1.9, a pIC50 [2] of 6.02 and a pIC50 [3] of 6.29.

For `O=P(O)(O)CN[C@@H](CC#Cc1ccccc1)c1nn[nH]n1`, the Selectivity [1] was 0.3, the pIC50 [2] was 6.77 and the pIC50 [3] was 6.23.

In the case of `O=C(NCCc1ccc(Br)cc1)[C@H](CC#Cc1ccc(F)cc1F)NCP(=O)(O)O`, the Selectivity [1] was 20, the pIC50 [2] was 6.07 and the pIC50 [3] was 7.37.

Compound `O=C(NCCc1cccc2ccccc12)[C@H](CC#Cc1ccc(F)cc1F)NCP(=O)(O)O` has a Selectivity [1] of 182, a pIC50 [2] of 5.21 and a pIC50 [3] of 7.47.

In the case of `CC(C)C[C@H](NC(=O)[C@H](CC#Cc1ccc(F)cc1F)NCP(=O)(O)O)C(=O)O`, the Selectivity [1] was 131, the pIC50 [2] was 5.17 and the pIC50 [3] was 7.29.

With `CC(C)CCNC(=O)[C@H](CC#Cc1ccc(F)cc1F)NCP(=O)(O)O` the Selectivity [1] was 164, the pIC50 [2] was 4.64 and the pIC50 [3] was 6.85.

Compound `O=P(O)(O)C(CCc1cccc2ccccc12)N[C@@H](Cc1ccc(-c2ccccc2)cc1)c1nnn[nH]1` (some centres not stated) has a Selectivity [1] of 0.29, a pIC50 [2] of 8.30 and a pIC50 [3] of 7.77.

`CN(CCc1ccccc1)C(=O)[C@H](CC#Cc1ccccc1F)NCP(=O)(O)O` showed an inhibition [6] of 3%.

Compound `O=C(O)[C@H](CC1CCCCC1)NC(=O)[C@H](CC#Cc1ccc(F)cc1F)NCP(=O)(O)O` has a Selectivity [1] of 148, a pIC50 [2] of 5.68 and a pIC50 [3] of 7.85.

In the case of `O=C(NCCc1ccc(-c2ccccc2)cc1)[C@H](CC#Cc1ccccc1F)NCP(=O)(O)O`, the Selectivity [1] was 197, the pIC50 [2] was 5.19 and the pIC50 [3] was 7.48.

In the case of `CC(C)[C@H](NC(=O)[C@H](CC#Cc1ccccc1F)NCP(=O)(O)O)C(=O)O`, the Selectivity [1] was 57, the pIC50 [2] was 5.20 and the pIC50 [3] was 6.96.

With `O=C(NCCc1c[nH]c2ccccc12)[C@H](CC#Cc1ccccc1F)NCP(=O)(O)O` the Selectivity [1] was 132, the pIC50 [2] was 5.00 and the pIC50 [3] was 7.12.
